Experimental data published in ChEMBL document CHEMBL3351274, “Sensitization of tumor necrosis factor-related apoptosis-inducing ligand (TRAIL)-resistant primary prostate cancer cells by isoegomaketone from Perilla frutescens” (J Nat Prod, 2014).

Assays:
Type in all cases: functional
[1] = Induction of ROS generation in human RC-58T/h/SA#4 cells at 20 uM after 30 mins by flow cytometry (reference value: 1.9%)
[2] = Induction of apoptosis in human RC-58T/h/SA#4 cells assessed as DR4 expression at 2.5 uM after 24 hrs by immunoblotting analysis relative to untreated control
[3] = Induction of apoptosis in human RC-58T/h/SA#4 cells assessed as CHOP expression at 20 uM after 12 hrs by immunoblotting analysis relative to untreated control
Summary of the method: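 RC-58T/h/SA#4 cells seeded at 5 × 10^4 cells/mL and cultured 24 h, then given compound across a concentration series or at fixed dose over a time course. Lysates were quantified by BCA. 10 μg protein/lane run on 12% SDS-PAGE and transferred to nitrocellulose. Blots probed for p53, CHOP and β-actin with HRP secondary and ECL.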

[4] = Induction of ROS generation in human RC-58T/h/SA#4 cells at 40 uM after 30 mins by flow cytometry (reference value: 1.9%)
[5] = Sensitization of TRAIL-induced apoptosis in human RC-58T/h/SA#4 cells assessed as cytochrome C level in cytosol at 20 uM after 24 hrs by immunoblotting analysis relative to untreated control
Summary of the method: (§1)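 Cells given 20 μM compound and/or 100 ng/mL TRAIL for 24 h. Mitochondrial and cytosolic fractions prepared with a mitochondria isolation kit. Fractions resolved by 12% SDS-PAGE at 10 μg/lane and immunoblotted with anti-cytochrome c or anti-AIF overnight at 4 °C, then HRP secondary and ECL detection.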

[6] = Sensitization of TRAIL-induced apoptosis in human RC-58T/h/SA#4 cells assessed as procaspase-3 activation at 20 uM after 24 hrs by immunoblotting analysis in presence of Dr5 Fc chimera relative to untreated control
Summary of the method: (§2)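 Cells pretreated 2 h with 100 ng/mL DR5 Fc chimera, then given 20 μM compound and/or 100 ng/mL TRAIL for 24 h. Total lysates immunoblotted (12% SDS-PAGE, nitrocellulose) for caspase-3, -8, -9 and PARP cleavage, with HRP secondary and ECL detection.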

[7] = Sensitization of TRAIL-induced apoptosis in human RC-58T/h/SA#4 cells assessed as procaspase-9 activation at 20 uM after 24 hrs by immunoblotting analysis in presence of Dr5 Fc chimera relative to untreated control; summary of the method: as §2
[8] = Sensitization of TRAIL-induced apoptosis in human RC-58T/h/SA#4 cells assessed as AIF level in cytosol at 20 uM after 24 hrs by immunoblotting analysis relative to untreated control; summary of the method: as §1

With `CC(C)/C=C/C(=O)c1ccoc1` as the compound, how does the Activity [1] read?
The Activity was 2.9%.

And the Ratio [2]?
The Ratio was 1.1.

What about the Ratio [3] of the same compound?
Its Ratio is 1.6.

What about the Activity [4] of the same compound?
Its Activity is 2.5%.

And the Ratio [5]?
The Ratio was 1.2.

And the Ratio [6]?
The Ratio was 0.9.

And the Ratio [7]?
Its Ratio is 1.1.

And the Ratio [8]?
The Ratio was 1.2.
